Test results: ChEMBL document CHEMBL3351511, “Protective effects of lupeol against D-galactosamine and lipopolysaccharide-induced fulminant hepatic failure in mice” (J Nat Prod, 2014)
Calls of active or inactive are those of the source. The rule behind the calls is not given here.

How the values were obtained:
[1] = test system: Mus musculus; assay: Effect on serum IL-6 level in GalN/LPS-induced ICR mouse FHF liver injury model at 100 mg/kg, po administered 1 hr prior to GalN/LPS challenge measured after 6 hrs by ELISA (reference value: 654.1 +/- 19.7 pg/ml); type: functional
[2] = test system: Mus musculus; assay: Protective effect in GalN/LPS-induced ICR mouse FHF liver injury model assessed as increase in I-kappaB protein level at 100 mg/kg, po administered 1 hr prior to GalN/LPS challenge measured after 6 hrs by Western blotting analysis relative to vehicle-treated control; type: functional, organism-based; set-up: dose 100 mg/kg
How it was run: (§1)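 Oral pretreatment in olive oil 1 h before ip GalN (800 mg/kg)/LPS (40 μg/kg); liver harvested at 6 h and stored at −75 °C. SDS-PAGE and PVDF transfer used total extract (16−20 μg) for TLR4, MyD88, TRIF, IRAK-1, TRAF6 and IRAK-M, cytosolic (16 μg) for IκB, and nuclear (12 μg) for NF-κB p65. Blots were blocked in 5% milk, given primary antibody overnight at 4 °C, developed by ECL and quantified by densitometry as fold change; n = 6−8.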

[3] = test system: Mus musculus; assay: Protective effect in GalN/LPS-induced ICR mouse FHF liver injury model assessed as increase in IRAK-M protein level at 100 mg/kg, po administered 1 hr prior to GalN/LPS challenge measured after 6 hrs by Western blotting analysis relative to vehicle-treated control; type: functional, organism-based; set-up: dose 100 mg/kg; how it was run: as §1
[4] = test system: Mus musculus; assay: Protective effect in GalN/LPS-induced ICR mouse FHF liver injury model assessed as reduction in IL-6 mRNA expression at 100 mg/kg, po administered 1 hr prior to GalN/LPS challenge measured after 6 hrs by RT-PCR analysis relative to vehicle-treated control; type: functional, organism-based; set-up: dose 100 mg/kg
How it was run: (§2)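 Oral pretreatment in olive oil 1 h before ip GalN (800 mg/kg)/LPS (40 μg/kg), with liver collected at 6 h. mRNA quantified by SYBR green real-time RT-PCR. Cycling: TNF-α 45 cycles (94/65/72 °C) and IL-6 32 cycles (94/58/72 °C). Levels normalized to β-actin by the Ct method. Mean ± SEM, n = 6−8.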

[5] = test system: Mus musculus; assay: Protective effect in GalN/LPS-induced ICR mouse FHF liver injury model assessed as reduction in TRIF protein level at 100 mg/kg, po administered 1 hr prior to GalN/LPS challenge measured after 6 hrs by Western blotting analysis relative to vehicle-treated control; type: functional, organism-based; set-up: dose 100 mg/kg; how it was run: as §1
[6] = test system: Mus musculus; assay: Effect on liver histology in GalN/LPS-induced ICR mouse FHF liver injury model assessed as reversal of necrosis and inflammatory cell infiltration at 100 mg/kg, po administered 1 hr prior to GalN/LPS challenge measured after 6 hrs by hematoxylin/eosin-labeled microscopic analysis; type: functional, organism-based; set-up: dose 100 mg/kg
How it was run: (§3)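 Liver taken 6 h after challenge, fixed in 10% neutral-buffered formalin, paraffin-embedded, cut at 5 μm, H&E-stained. One pathologist scored random nonconsecutive fields blinded at 200×; n = 6−8.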

[7] = test system: Mus musculus; assay: Toxicity in ICR mouse assessed as survival at 100 mg/kg, po; type: organism-based; set-up: dose 100 mg/kg, route oral; conditions: in vivo
How it was run: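 One hour later they received intraperitoneal PBS vehicle in place of GalN/LPS. Survival was monitored up to 24 h, with 10 mice per survival group, alongside vehicle-only controls.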

[8] = test system: Mus musculus; assay: Protective effect in GalN/LPS-induced ICR mouse FHF liver injury model assessed as reduction in NF-kappaB protein level at 100 mg/kg, po administered 1 hr prior to GalN/LPS challenge measured after 6 hrs by Western blotting analysis relative to vehicle-treated control; type: functional, organism-based; set-up: dose 100 mg/kg; how it was run: as §1
[9] = test system: Mus musculus; assay: Protective effect in GalN/LPS-induced ICR mouse FHF liver injury model assessed as reduction in TRAF6 protein level at 100 mg/kg, po administered 1 hr prior to GalN/LPS challenge measured after 6 hrs by Western blotting analysis relative to vehicle-treated control; type: functional, organism-based; set-up: dose 100 mg/kg; how it was run: as §1
[10] = test system: Mus musculus; assay: Protective effect in GalN/LPS-induced ICR mouse FHF liver injury model assessed as reduction in MyD88 protein level at 100 mg/kg, po administered 1 hr prior to GalN/LPS challenge measured after 6 hrs by Western blotting analysis relative to vehicle-treated control; type: functional, organism-based; set-up: dose 100 mg/kg; how it was run: as §1
[11] = test system: Mus musculus; assay: Protective effect in GalN/LPS-induced ICR mouse FHF liver injury model assessed as reduction in TLR4 protein level at 100 mg/kg, po administered 1 hr prior to GalN/LPS challenge measured after 6 hrs by Western blotting analysis relative to vehicle-treated control; type: functional, organism-based; set-up: dose 100 mg/kg; how it was run: as §1
[12] = test system: Mus musculus; assay: Effect on serum ALT level in ICR mouse at 100 mg/kg, po after 1 hr (reference value: 57.4 +/- 8.8 U/L); type: ADME, organism-based; set-up: dose 100 mg/kg, route oral; conditions: in vivo
[13] = test system: Mus musculus; assay: Protective effect in po dosed GalN/LPS-induced ICR mouse FHF liver injury model assessed as survival administered 1 hr prior to GalN/LPS challenge measured up to 24 hrs; type: functional, organism-based
[14] = test system: Mus musculus; assay: Effect on liver histology in ICR mouse at 100 mg/kg, po after 1 hr by hematoxylin/eosin-labeled microscopic analysis relative to control; type: ADME, organism-based; set-up: dose 100 mg/kg, route oral; conditions: in vivo; how it was run: as §3
[15] = test system: Mus musculus; assay: Effect on serum TNF-alpha level in ICR mouse at 100 mg/kg, po after 1 hr by ELISA (reference value: 42.6 +/- 1.7 pg/ml); type: ADME, organism-based; set-up: dose 100 mg/kg, route oral; conditions: in vivo
[16] = test system: Mus musculus; assay: Effect on serum TNF-alpha level in GalN/LPS-induced ICR mouse FHF liver injury model at 100 mg/kg, po administered 1 hr prior to GalN/LPS challenge measured after 6 hrs by ELISA (reference value: 250.8 +/- 5.4 pg/ml); type: functional
[17] = test system: Mus musculus; assay: Protective effect in GalN/LPS-induced ICR mouse FHF liver injury model assessed as reduction in TNF-alpha mRNA expression at 100 mg/kg, po administered 1 hr prior to GalN/LPS challenge measured after 6 hrs by RT-PCR analysis relative to vehicle-treated control; type: functional, organism-based; set-up: dose 100 mg/kg; how it was run: as §2
[18] = test system: Mus musculus; assay: Protective effect in GalN/LPS-induced ICR mouse FHF liver injury model assessed as reduction in IRAK1 protein level at 100 mg/kg, po administered 1 hr prior to GalN/LPS challenge measured after 6 hrs by Western blotting analysis relative to vehicle-treated control; type: functional, organism-based; set-up: dose 100 mg/kg; how it was run: as §1
[19] = test system: Mus musculus; assay: Effect on serum ALT level in GalN/LPS-induced ICR mouse FHF liver injury model at 100 mg/kg, po administered 1 hr prior to GalN/LPS challenge measured after 6 hrs (reference value: 2704 +/- 244.2 U/L); type: functional
[20] = test system: Mus musculus; assay: Effect on serum IL-6 level in ICR mouse at 100 mg/kg, po after 1 hr by ELISA (reference value: 73.3 +/- 13.1 pg/ml); type: ADME, organism-based; set-up: dose 100 mg/kg, route oral; conditions: in vivo

C=C(C)[C@@H]1CC[C@]2(C)CC[C@]3(C)[C@H](CC[C@@H]4[C@@]5(C)CC[C@H](O)C(C)(C)[C@@H]5CC[C@]43C)[C@@H]12 [LUPEOL]
Activity [1]: 108.8 pg/mL
Activity [2]: Active
Activity [3]: Active
Activity [4]: Active
Activity [5]: inactive
Activity [6]: Active
Activity [7]: Non-toxic
Activity [8]: Active
Activity [9]: Active
Activity [10]: Active
Activity [11]: Active
Activity [12]: 58.1 U/L
Activity [13]: Dose-dependent effect
Activity [14]: Non-toxic
Activity [15]: 41 pg/mL
Activity [16]: 109 pg/mL
Activity [17]: Active
Activity [18]: Active
Activity [19]: 682 U/L
Activity [20]: 75.1 pg/mL
